Consider 16 compounds from ChEMBL document CHEMBL4043099, “Synthesis and biological activity of cyclolinopeptide A analogues modified with γ4-bis(homo-phenylalanine)” (Bioorg Med Chem, 2017).

Activity calls are given as the source filed them. The rule behind the calls is not given here. Where a SMILES comes first, the peptide text is derived from it.

For one data set, the system named is HT-29. The experiment in a line: Cytotoxicity against human HT-29 cells at 12 ug/ml. It is filed as functional, cell-based.
A further data set deals with A-431. As to the kind of experiment: Cytotoxicity against human A431 cells at 6 ug/ml. It is filed as functional, cell-based.
In data set [1] the test system is PBMC. The experiment in a line: Immunosuppressive activity in human PBMC assessed as inhibition of PHA-induced cell proliferation at 1 to 100 ug/ml after 4 days by MTT assay. It is filed as functional, cell-based. Put shortly:
(§1)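 PBMC (2×10^5 cells/well) in supplemented RPMI-1640, stimulated with 5 µg/mL PHA, with peptide at 1, 10 or 100 µg/mL. DMSO dilutions as control; no-PHA wells as baseline. Proliferation read by MTT after 4 days of incubation. Data given as mean OD of quadruplicate wells ± SE.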

The subject of data set [2] is PBMC. As to the kind of experiment: Cytotoxicity against human PBMC assessed as reduction in cell viability at 1 to 100 ug/ml after 24 hrs by MTT assay. Format: cell-based. The method, boiled down: (§2)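 Single-donor PBMC isolated on LSM, resuspended in RPMI-1640 with 10% FCS, L-glutamine, pyruvate, 2-mercaptoethanol and antibiotics. Cells plated at 3×10^5 per well and cultured 24 h with peptide at 1, 10 or 100 µg/mL. Survival read by MTT and expressed as % viable cells versus matched DMSO controls.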
In general terms: Tetrazolium dyes change colour on reduction, which living cells bring about.

The test system of data set [3] is PBMC. As to the kind of experiment: Anti-inflammatory activity in human PBMC assessed as inhibition of LPS-induced TNFalpha production at 10 ug/ml after overnight incubation by immunoassay. It is filed as functional. Put shortly:
(§3)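 Diluted venous blood from a single donor (10× in RPMI-1640), 1 mL cultures, stimulated with 1 µg/mL LPS from E. coli O:111:B4. Peptides added at 1 and 10 µg/mL from DMSO stock (5 mg/200 µL) diluted in RPMI-1640. DMSO dilutions served as 100% controls. Overnight incubation, then supernatants frozen at -20 C and TNF-α measured by ELISA.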

Data set [4] deals with PBMC. The experiment in a line: Immunosuppressive activity in human PBMC assessed as inhibition of PHA-induced proliferation after 4 days by MTT assay. Format: functional, cell-based. Put shortly:
as §1

Data set [5] has as its system PBMC. As to the kind of experiment: Immunosuppressive activity in human PBMC assessed as inhibition of PHA-induced cell proliferation at 10 ug/ml after 4 days by MTT assay. Format: functional, cell-based. The method, boiled down: as §1
Data set [6] deals with PBMC. As to the kind of experiment: Anti-inflammatory activity in human PBMC assessed as inhibition of LPS-induced TNFalpha production at 1 to 10 ug/ml after overnight incubation by immunoassay. Format: functional, cell-based. Put shortly:
as §3

The subject of data set [7] is PBMC. The experiment in a line: Cytotoxicity against human PBMC assessed as reduction in cell viability at 100 ug/ml after 24 hrs by MTT assay. It is filed as cell-based. Put shortly: as §2

For the compound `CC[C@H](C)[C@@H]1NC(=O)[C@H](CC(C)C)NC(=O)[C@H](Cc2ccccc2)NC(=O)[C@H](Cc2ccccc2)NC(=O)[C@@H]2CCCN2C(=O)[C@@H]2CCCN2C(=O)[C@H](C(C)C)NC(=O)[C@H](CC(C)C)NC(=O)[C@H]([C@@H](C)CC)NC1=O` (cyclo(FFLIILVPP)), the result in the data set on HT-29 and in the data set on A-431 was inactive.
In general, inhibition refers to how much of the control response was suppressed. `CC[C@H](C)[C@H](N)C(=O)N[C@H](C(=O)N[C@@H](CC(C)C)C(=O)N[C@H](C(=O)N1CCC[C@H]1C(=O)N1CCC[C@H]1C(=O)N[C@@H](Cc1ccccc1)C(=O)N[C@@H](CCC(=O)N[C@@H](CC(C)C)C(=O)O)Cc1ccccc1)C(C)C)[C@@H](C)CC`: in the data set with PBMC [1], the outcome was inactive. In addition, the Activity result with PBMC [2] was “Non-Toxic”. In addition, in the data set on PBMC [3], the inhibition at 10 µg/mL is 45%.
`CC[C@H](C)[C@@H]1NC(=O)[C@H](CC(C)C)NC(=O)CC[C@@H](Cc2ccccc2)NC(=O)CC[C@H](Cc2ccccc2)NC(=O)[C@@H]2CCCN2C(=O)[C@@H]2CCCN2C(=O)[C@H](C(C)C)NC(=O)[C@H](CC(C)C)NC(=O)[C@H]([C@@H](C)CC)NC1=O`: the Activity result in the data set on PBMC [4] is “Dose-dependent effect”. In addition, the inhibition entry in the data set on PBMC [3] was “Active”. For the same compound, the result with PBMC [5] was Active.
Regarding `CC[C@H](C)[C@@H]1NC(=O)[C@H](CC(C)C)NC(=O)CC[C@H](Cc2ccccc2)NC(=O)CC[C@H](Cc2ccccc2)NC(=O)[C@@H]2CCCN2C(=O)[C@@H]2CCCN2C(=O)[C@H](C(C)C)NC(=O)[C@H](CC(C)C)NC(=O)[C@H]([C@@H](C)CC)NC1=O`, the Activity entry in the data set on PBMC [4] was “Dose-dependent effect”. The inhibition result in the data set on PBMC [3] and in the data set with PBMC [6] was “Active” each time. The outcome in the data set on PBMC [5] was Active.
`CC[C@H](C)[C@@H]1NC(=O)[C@H](CC(C)C)NC(=O)CC[C@@H](Cc2ccccc2)NC(=O)[C@H](Cc2ccccc2)NC(=O)[C@@H]2CCCN2C(=O)[C@@H]2CCCN2C(=O)[C@H](C(C)C)NC(=O)[C@H](CC(C)C)NC(=O)[C@H]([C@@H](C)CC)NC1=O`: the Activity entry with PBMC [7] is “Toxic”; with PBMC [4], “Dose-dependent effect”. Further, in the data set with PBMC [3], the inhibition result is “Active”. The outcome in the data set with PBMC [5] was Active.
Regarding `CC[C@H](C)[C@H](N)C(=O)N[C@H](C(=O)N[C@@H](CC(C)C)C(=O)N[C@H](C(=O)N1CCC[C@H]1C(=O)N1CCC[C@H]1C(=O)N[C@@H](CCC(=O)N[C@@H](CCC(=O)N[C@@H](CC(C)C)C(=O)O)Cc1ccccc1)Cc1ccccc1)C(C)C)[C@@H](C)CC`, the outcome in the data set on PBMC [1] was inactive. Also, the Activity entry with PBMC [2] is “Non-Toxic”. The inhibition at 10 µg/mL in the data set on PBMC [3] turned out to be 45%.
Regarding `CC[C@H](C)[C@@H]1NC(=O)[C@H](CC(C)C)NC(=O)CC[C@@H](Cc2ccccc2)NC(=O)CC[C@@H](Cc2ccccc2)NC(=O)[C@@H]2CCCN2C(=O)[C@@H]2CCCN2C(=O)[C@H](C(C)C)NC(=O)[C@H](CC(C)C)NC(=O)[C@H]([C@@H](C)CC)NC1=O`, the results for the Activity result in the data set on PBMC [7] and with PBMC [4] were “Toxic” and “Dose-dependent effect”, respectively. In addition, the inhibition result in the data set with PBMC [3] is “Active”. Further, the outcome in the data set with PBMC [5] was Active.
Take `CC[C@H](C)[C@H](N)C(=O)N[C@H](C(=O)N[C@@H](CC(C)C)C(=O)N[C@H](C(=O)N1CCC[C@H]1C(=O)N1CCC[C@H]1C(=O)N[C@H](CCC(=O)N[C@@H](CCC(=O)N[C@@H](CC(C)C)C(=O)O)Cc1ccccc1)Cc1ccccc1)C(C)C)[C@@H](C)CC`: the result in the data set with PBMC [1] was inactive. In the data set with PBMC [2], the Activity entry is on record as “Non-Toxic”. The inhibition at 10 µg/mL with PBMC [3] came to 45%.
`CC[C@H](C)[C@@H]1NC(=O)[C@H](CC(C)C)NC(=O)CC[C@H](Cc2ccccc2)NC(=O)[C@H](Cc2ccccc2)NC(=O)[C@@H]2CCCN2C(=O)[C@@H]2CCCN2C(=O)[C@H](C(C)C)NC(=O)[C@H](CC(C)C)NC(=O)[C@H]([C@@H](C)CC)NC1=O`: the Activity entry in the data set with PBMC [4] is “Dose-dependent effect”. In addition, the inhibition result in the data set with PBMC [3] was “Active”. The outcome in the data set on PBMC [5] was Active.
Regarding `CC[C@H](C)[C@H](N)C(=O)N[C@H](C(=O)N[C@@H](CC(C)C)C(=O)N[C@H](C(=O)N1CCC[C@H]1C(=O)N1CCC[C@H]1C(=O)N[C@@H](Cc1ccccc1)C(=O)N[C@H](CCC(=O)N[C@@H](CC(C)C)C(=O)O)Cc1ccccc1)C(C)C)[C@@H](C)CC`, the outcome with PBMC [1] was inactive. For the same compound, the Activity result in the data set on PBMC [2] was “Non-Toxic”. Besides, the inhibition at 10 µg/mL with PBMC [3] worked out at 45%.
Regarding `CC[C@H](C)[C@@H]1NC(=O)[C@H](CC(C)C)NC(=O)CC[C@H](Cc2ccccc2)NC(=O)CC[C@@H](Cc2ccccc2)NC(=O)[C@@H]2CCCN2C(=O)[C@@H]2CCCN2C(=O)[C@H](C(C)C)NC(=O)[C@H](CC(C)C)NC(=O)[C@H]([C@@H](C)CC)NC1=O`, in the data set with PBMC [4], the Activity result was “Dose-dependent effect”. Besides, the inhibition result in the data set on PBMC [3] is “Active”. The outcome in the data set on PBMC [5] was Active.
In the case of `CC[C@H](C)[C@H](N)C(=O)N[C@H](C(=O)N[C@@H](CC(C)C)C(=O)N[C@H](C(=O)N1CCC[C@H]1C(=O)N1CCC[C@H]1C(=O)N[C@H](CCC(=O)N[C@H](CCC(=O)N[C@@H](CC(C)C)C(=O)O)Cc1ccccc1)Cc1ccccc1)C(C)C)[C@@H](C)CC`, in the data set on PBMC [1], the result was inactive. Besides, the Activity entry in the data set with PBMC [2] was “Non-Toxic”. In the data set on PBMC [3], the inhibition at 10 µg/mL is 45%.
Regarding `CC[C@H](C)[C@H](N)C(=O)N[C@H](C(=O)N[C@@H](CC(C)C)C(=O)N[C@H](C(=O)N1CCC[C@H]1C(=O)N1CCC[C@H]1C(=O)N[C@@H](CCC(=O)N[C@@H](Cc1ccccc1)C(=O)N[C@@H](CC(C)C)C(=O)O)Cc1ccccc1)C(C)C)[C@@H](C)CC`, in the data set with PBMC [1], the result was inactive. Further, in the data set on PBMC [2], the Activity result is “Non-Toxic”. Further, in the data set on PBMC [3], the inhibition entry is “inactive”.
Turning to `CC[C@H](C)[C@@H]1NC(=O)[C@H](CC(C)C)NC(=O)[C@H](Cc2ccccc2)NC(=O)CC[C@@H](Cc2ccccc2)NC(=O)[C@@H]2CCCN2C(=O)[C@@H]2CCCN2C(=O)[C@H](C(C)C)NC(=O)[C@H](CC(C)C)NC(=O)[C@H]([C@@H](C)CC)NC1=O`, the results for the Activity result in the data set with PBMC [7] and with PBMC [4] were “Toxic” and “Dose-dependent effect”, respectively. The inhibition entry with PBMC [3] was “Active”. Besides, in the data set with PBMC [5], the outcome was Active.
On to `CC[C@H](C)[C@H](N)C(=O)N[C@H](C(=O)N[C@@H](CC(C)C)C(=O)N[C@H](C(=O)N1CCC[C@H]1C(=O)N1CCC[C@H]1C(=O)N[C@@H](CCC(=O)N[C@H](CCC(=O)N[C@@H](CC(C)C)C(=O)O)Cc1ccccc1)Cc1ccccc1)C(C)C)[C@@H](C)CC`, for which the outcome in the data set with PBMC [1] was inactive. In addition, in the data set with PBMC [2], the Activity result is reported as “Non-Toxic”. Further, in the data set with PBMC [3], the inhibition at 10 µg/mL came to 45%.
Turning to `CC[C@H](C)[C@H](N)C(=O)N[C@H](C(=O)N[C@@H](CC(C)C)C(=O)N[C@H](C(=O)N1CCC[C@H]1C(=O)N1CCC[C@H]1C(=O)N[C@H](CCC(=O)N[C@@H](Cc1ccccc1)C(=O)N[C@@H](CC(C)C)C(=O)O)Cc1ccccc1)C(C)C)[C@@H](C)CC`, the outcome in the data set with PBMC [1] was inactive. In addition, the Activity entry in the data set on PBMC [2] was “Non-Toxic”. The inhibition at 10 µg/mL with PBMC [3] was found to be 45%.
